Compound activity: PubChem, several laboratories
A selection: hits, their analogues and other compounds. The true share with any hit is near 2.1%.
Hck Nef HTS: human Hck-Nef kinase inhibition | P08631 | Recombinant Hck-YEEI plus Nef, Z-Lyte FRET kinase assay | inhibition, % at 20 µM | actives 0.68% (n = 220,000);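 active = Hck-Nef kinase inhibition above about 50%, limit read from the data; inactive = inhibition below that limit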;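 note: 0% = DMSO with Hck plus Nef and 100% = Hck alone without Nef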
Runt-CBFb FRET: Runt domain-CBFb interaction inhibition; Q01196+Q13951; Cerulean-Runt/Venus-CBFb FRET ratio 530/480, 1 h; inhibition, % at 20 µM; actives 0.46% (n = 220,000);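 active = inhibition over about 50% at 20 µM in the single-dose screen, limit read from the data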;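 note: 0% = DMSO wells and 100% = excess unlabeled CBFb competitor control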
Target sequence (Q01196 whole entry, looked up, the tested form may be a part): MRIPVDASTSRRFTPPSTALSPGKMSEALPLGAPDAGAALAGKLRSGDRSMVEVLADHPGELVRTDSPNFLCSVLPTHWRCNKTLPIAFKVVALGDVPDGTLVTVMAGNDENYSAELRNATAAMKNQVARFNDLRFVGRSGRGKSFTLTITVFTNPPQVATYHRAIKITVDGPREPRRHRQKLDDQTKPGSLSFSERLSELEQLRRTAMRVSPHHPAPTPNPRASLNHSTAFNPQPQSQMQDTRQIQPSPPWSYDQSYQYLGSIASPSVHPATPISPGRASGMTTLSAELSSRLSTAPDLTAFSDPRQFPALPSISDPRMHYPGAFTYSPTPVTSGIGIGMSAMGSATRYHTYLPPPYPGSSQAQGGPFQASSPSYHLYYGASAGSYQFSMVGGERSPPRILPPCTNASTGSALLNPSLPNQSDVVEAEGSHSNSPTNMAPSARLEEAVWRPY
Target sequence (Q13951 whole entry, looked up, the tested form may be a part): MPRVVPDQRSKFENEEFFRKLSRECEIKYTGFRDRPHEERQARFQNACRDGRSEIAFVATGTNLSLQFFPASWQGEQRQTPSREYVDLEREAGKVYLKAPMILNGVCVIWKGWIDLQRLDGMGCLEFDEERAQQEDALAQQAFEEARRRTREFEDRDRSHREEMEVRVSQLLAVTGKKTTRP
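System: Cerulean-labeled Runt domain protein | Quantity: 100 nM of each labeled protein | Schedule: 1 h compound exposure, room temperature | Detection: Fluorescence energy transfer, 422 nm excitation, 530/480 nm emission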
Runt-SMMHC FRET: Runt domain-CBFb-SMMHC interaction inhibition | Cerulean-Runt/Venus-CBFb-SMMHC FRET ratio 530/480, 1 h | inhibition, % at 20 µM | actives 0.74% (n = 220,000) | AID 1434;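 active = mean inhibition across duplicate retests at 20 µM reaching about 50%, limit read from the data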;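 note: 0% = DMSO wells and 100% = wells with excess untagged CBFb-SMMHC; inhibitors lower the FRET ratio by blocking Runt binding to CBFb-SMMHC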
p97 inhibitor: human p97 ATPase inhibition; recombinant p97 ATPase, Kinase-Glo ATP luminescence, 3 h; P55072; actives 0.42% (n = 220,000); inhibition, % at 8 µM; AID 1481; in the data active = inhibition above about 15%;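 note: 0% = DMSO vehicle and 100% = wells lacking enzyme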
RanGTP-Impb inh: inhibitors of RanGTP-importin-beta interaction, primary screen, biochemical, FRET, CFP-Ran, YFP-importin-beta, homogeneous; cell-free CFP-Ran/YFP-importin-beta FRET ratio; inhibition, % (no concentration beside the values); actives 1.1% (n = 300,000); AID 2216;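 active = more than half of the replicate wells show a fall in the fluorescence ratio signal beyond about 16%, limit read from the data, passing the limit was not always enough; inconclusive = exactly half of the replicate wells pass the set limit; inactive = fewer than half of replicates pass the limit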;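 note: 0% = DMSO wells and 100% = Ran loaded with GDP instead of GTP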
TbHK1 inh: blocks Trypanosoma brucei hexokinase 1 activity | recombinant TbHK1, G6PDH-coupled NADH A340 | inhibition, % at 10 µM | actives 0.11% (n = 220,000);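 active = inhibition of 50% or more in the single-dose primary screen; inactive = inhibition below 50%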
Active calls of the source: *; ? = inconclusive; nt = no result shown.

SMILES	Hck Nef HTS	Runt-CBFb FRET	Runt-SMMHC FRET	p97 inhibitor	RanGTP-Impb inh	TbHK1 inh
Cc1ccc(-c2cc(-c3ccc(Cl)cc3)c(C#N)c(N)n2)o1	16	34	33	4	16*	3
CCN1CCN(C(=O)/C(=C/c2cccs2)NC(=O)c2ccc(C)c(C)c2)CC1	nt	nt	nt	nt	3	nt
COC(=O)c1cc(NC(=O)c2cccs2)ccc1N1CCOCC1	16	nt	nt	7	1	-16
N#Cc1ccc(Oc2cccc3cccnc23)c([N+](=O)[O-])c1	nt	nt	nt	nt	35*	nt
COc1ccc(-n2c(=O)c3c4c(sc3n3c(=S)[nH]nc23)COC(C(C)C)C4)cc1 (configuration not stated)	-7	6	10	7	1	2
CN1CCCC(OC(=O)c2ccc(C(C)(C)C)cc2)C1 (configuration not stated)	nt	nt	nt	nt	5	nt
O=C1NCCN(Cc2ccoc2)C1CC(=O)N(CCO)Cc1ccccc1 (configuration not stated)	9	6	1	2	?	0
CCOC(=O)C1CCN(c2nc(N)c3c(N)nc(SCC(=O)O)cc3c2C#N)CC1	2	1	-44	55*	-8	-2
N=c1sccn1CC(=O)NCc1ccc(Cl)cc1Cl	16	1	-2	14	3	-1
O=C(Cc1c[nH]c2ccccc12)NCc1ccco1	26	1	1	3	-2	0
NC(=S)Cc1nc(-c2ccccc2)cs1	10	0	-4	7	30*	-2
C=CCN1C(=O)c2ccc(C(=O)NCCc3ccc(OC)c(OC)c3)cc2C1=O	nt	nt	nt	nt	4	nt
CCCCCCc1cc2cc(S(=O)(=O)c3ccc(F)cc3)c(=O)oc2cc1O	120*	19	63*	2	167*	-6
CCN(CC)c1ccc2cc(C#N)c(=O)oc2c1	14	82*	92*	-3	115*	2
COc1ccc(-c2ccc(-c3noc(-c4cccs4)n3)c(OC)n2)cc1	13	10	-68	-1	30*	-37
C[C@@H](C(=O)CC(=O)OC(C)(C)C)[C@@H](O)c1c(F)cccc1Cl	nt	nt	nt	nt	-2	nt
COc1cc(C(=O)NCCNc2nc3ccc(C)cc3cc2C#N)cc(OC)c1OC	nt	nt	nt	nt	81*	nt
CCOc1ccc(Cn2c(=O)sc3ccccc32)cc1OC	19	4	-4	3	9	-7
O=C(Nc1nc2c(s1)CN(Cc1ccccc1)CC2)C1CCCC1	28	53*	118*	4	-5	-7
CC1CN(S(=O)(=O)c2cccc(C(=O)Nc3ccccc3N3CCCC3)c2)CC(C)O1 (configuration not stated)	nt	nt	nt	nt	-2	nt
O=c1c(Cc2ccccc2)c(O)ccn1Cc1ccc2c(c1)OCO2	5	0	3	-1	-2	0
CC(=O)c1sc2ccccc2c1OC(=O)c1ccco1	32	13	37	-2	38*	1
Cc1ccc2cc3c(NC(=O)c4ccco4)nn(C)c3nc2c1	16	17	27	5	23*	-17
CCOC(=O)c1sc(Nc2nc3ccc(OC)cc3s2)cc1C	4	6	62*	-1	-1	-23
Cc1cccc(CC(=O)c2c[nH]c3ccccc23)c1	4	-2	0	5	0	-3
SMILES	Hck Nef HTS	Runt-CBFb FRET	Runt-SMMHC FRET	p97 inhibitor	RanGTP-Impb inh	TbHK1 inh
COc1ccc(N2CCN(S(=O)(=O)c3cc4c(cc3C)NC(=O)CO4)CC2)cc1	nt	nt	nt	nt	-1	nt
O=C1NC(=S)S/C1=C\c1ccc2ccccc2c1	nt	nt	nt	nt	-6	nt
CCOc1cc2c(cc1OC)C(NC(=O)c1ccco1)CC2=O (configuration not stated)	nt	nt	nt	nt	3	nt
Cc1noc(C)c1C(=O)N1CCN(S(=O)(=O)c2cccc(Cl)c2Cl)CC1	7	2	0	8	-2	-7
C/C(N)=C(/C#N)C(=O)COC(=O)CNC(=O)c1ccc(Cl)cc1Cl	-4	0	-23	0	37*	3
C=C(C)CCC(C)N1CCC(n2nccc2NC(=O)CCOc2ccccc2)CC1 (configuration not stated)	nt	nt	nt	nt	7	nt
O=C(c1ccc(Cl)cc1)N1CCN(c2ccc(F)cc2)CC1	10	18	72*	-2	3	3
COc1ccccc1C(=O)OCC(=O)NC1CCCC1	nt	nt	nt	nt	0	nt
C=CCn1c(=N)c(C(=O)NCCCOC)cc2c(=O)n3cc(C)ccc3nc21	187*	10	79*	-5	2	-8
Cn1c(=O)c2cc(S(=O)(=O)NCCC(=O)NCc3ccccc3Cl)ccc2n(C)c1=O	2	138*	-2	1	-2	45
CCN(CC)C(=O)c1cc2c(=O)n3cccc(C)c3nc2n1C	46	3	2	2	-4	-20
CC1CCCCC1NC(=O)CCC(=O)N1CCOc2ccc(Cl)cc21 (configuration not stated)	nt	nt	nt	nt	1	nt
Cc1cccn2c(=O)c3cc(C(=O)NC4CCCC4)c(=N)n(CCCN4CCOCC4)c3nc12	nt	nt	nt	nt	175*	nt
Cc1cc(C)c2c(=O)n(CC(=O)Nc3ccc(Cl)cc3)sc2n1	-43	0	47	5	-6	34
N=c1c(C(=O)NC2CCCC2)cc2c(=O)n3ccccc3nc2n1C1CCCCC1	nt	nt	nt	nt	181*	nt
CS(=O)(=O)N(CC(=O)N1CCc2ccccc2C1)c1ccc(Cl)cc1F	nt	nt	nt	nt	0	nt
O=C(c1ccccc1)c1ccc2nc(-c3ccco3)c(-c3ccco3)nc2c1	58*	5	-33	8	0	3
CCOC(=O)/C(C#N)=C(C)/C=C1\Sc2ccccc2N1CC	3	-37	-40	-1	19*	-3
